Data published in ChEMBL document CHEMBL4831496, “Noncovalent EGFR T790M/L858R inhibitors based on diphenylpyrimidine scaffold: Design, synthesis, and bioactivity evaluation for the treatment of NSCLC” (Eur J Med Chem, 2021).
Activity calls are given as the source filed them. No cut-off for these calls is given here.

How the values were obtained:
[1] = system: NCI-H1975; assay: Induction of apoptosis in human NCI-H1975 cells assessed as viable cells at 0.5 uM incubated for 48 hrs by AnnexinV/FITC and propidium iodide staining based flow cytometry analysis (reference value: 94.9%); assay type: functional; conditions: read-out: Activity
[2] = system: NCI-H1975; assay: Induction of apoptosis in human NCI-H1975 cells assessed as early apoptotic cells at 2 uM incubated for 48 hrs by AnnexinV/FITC and propidium iodide staining based flow cytometry analysis (reference value: 1.39%); assay type: functional
[3] = system: NCI-H1975; assay: Induction of apoptosis in human NCI-H1975 cells assessed as necrotic cells at 2 uM incubated for 48 hrs by AnnexinV/FITC and propidium iodide staining based flow cytometry analysis (reference value: 2.99%); assay type: functional
[4] = species on record: Homo sapiens; assay: Selectivity index, ratio of IC50 for wild type EGFR (unknown origin) to IC50 for EGFR L858R/T790M double mutant (unknown origin)
[5] = system: NCI-H1975; assay: Induction of cell cycle arrest in human NCI-H1975 cells assessed as accumulation of cells at G2/M phase at 2 uM incubated for 48 hrs by propidium iodide staining based flow cytometry analysis (reference value: 30.23%); assay type: functional
[6] = system: ASPC1; assay: Antiproliferative activity against human ASPC1 cells assessed as reduction in cell viability incubated for 72 hrs by CCK8 assay; assay type: functional, cell-based; conditions: ASPC1, 72 h
Procedure, shortened: (§1)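 Cells kept as monolayers at 37 °C, 5% CO2, seeded 3000-4000/well for 12 h, then exposed to compounds for 72 h. CCK-8 added for 1-2 h at 37 °C, absorbance read at 450 nm. Each dose run in triplicate, experiment repeated at least three times. IC50 taken from dose-response curves.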

[7] = system: NCI-H1975; assay: Induction of cell cycle arrest in human NCI-H1975 cells assessed as accumulation of cells at G0/G1 phase at 0.5 uM incubated for 48 hrs by propidium iodide staining based flow cytometry analysis (reference value: 58.05%); assay type: functional
[8] = system: NCI-H1975; assay: Induction of apoptosis in human NCI-H1975 cells assessed as viable cells at 2 uM incubated for 48 hrs by AnnexinV/FITC and propidium iodide staining based flow cytometry analysis (reference value: 94.9%); assay type: functional; conditions: read-out: Activity
[9] = system: NCI-H1975; assay: Induction of cell cycle arrest in human NCI-H1975 cells assessed as accumulation of cells at S phase at 0.5 uM incubated for 48 hrs by propidium iodide staining based flow cytometry analysis (reference value: 11.72%); assay type: functional
[10] = system: NCI-H1975; assay: Induction of cell cycle arrest in human NCI-H1975 cells assessed as accumulation of cells at G0/G1 phase at 2 uM incubated for 48 hrs by propidium iodide staining based flow cytometry analysis (reference value: 58.05%); assay type: functional
[11] = system: NCI-H1975; assay: Induction of apoptosis in human NCI-H1975 cells assessed as necrotic cells at 0.5 uM incubated for 48 hrs by AnnexinV/FITC and propidium iodide staining based flow cytometry analysis (reference value: 2.99%); assay type: functional
[12] = system: NCI-H1975; assay: Induction of apoptosis in human NCI-H1975 cells assessed as viable cells at 0.125 uM incubated for 48 hrs by AnnexinV/FITC and propidium iodide staining based flow cytometry analysis (reference value: 94.9%); assay type: functional; conditions: read-out: Activity
[13] = molecular target: Epidermal growth factor receptor (Homo sapiens, UniProt P00533, L858R/T790M); assay: Inhibition of EGFR L858R/T790M double mutant (unknown origin) measured after 60 mins by ADP-Glo kinase based luminescence assay
Sequence of Epidermal growth factor receptor (Homo sapiens, UniProt P00533, L858R/T790M) (P00533 25-1210 T790M/L858R limits assumed): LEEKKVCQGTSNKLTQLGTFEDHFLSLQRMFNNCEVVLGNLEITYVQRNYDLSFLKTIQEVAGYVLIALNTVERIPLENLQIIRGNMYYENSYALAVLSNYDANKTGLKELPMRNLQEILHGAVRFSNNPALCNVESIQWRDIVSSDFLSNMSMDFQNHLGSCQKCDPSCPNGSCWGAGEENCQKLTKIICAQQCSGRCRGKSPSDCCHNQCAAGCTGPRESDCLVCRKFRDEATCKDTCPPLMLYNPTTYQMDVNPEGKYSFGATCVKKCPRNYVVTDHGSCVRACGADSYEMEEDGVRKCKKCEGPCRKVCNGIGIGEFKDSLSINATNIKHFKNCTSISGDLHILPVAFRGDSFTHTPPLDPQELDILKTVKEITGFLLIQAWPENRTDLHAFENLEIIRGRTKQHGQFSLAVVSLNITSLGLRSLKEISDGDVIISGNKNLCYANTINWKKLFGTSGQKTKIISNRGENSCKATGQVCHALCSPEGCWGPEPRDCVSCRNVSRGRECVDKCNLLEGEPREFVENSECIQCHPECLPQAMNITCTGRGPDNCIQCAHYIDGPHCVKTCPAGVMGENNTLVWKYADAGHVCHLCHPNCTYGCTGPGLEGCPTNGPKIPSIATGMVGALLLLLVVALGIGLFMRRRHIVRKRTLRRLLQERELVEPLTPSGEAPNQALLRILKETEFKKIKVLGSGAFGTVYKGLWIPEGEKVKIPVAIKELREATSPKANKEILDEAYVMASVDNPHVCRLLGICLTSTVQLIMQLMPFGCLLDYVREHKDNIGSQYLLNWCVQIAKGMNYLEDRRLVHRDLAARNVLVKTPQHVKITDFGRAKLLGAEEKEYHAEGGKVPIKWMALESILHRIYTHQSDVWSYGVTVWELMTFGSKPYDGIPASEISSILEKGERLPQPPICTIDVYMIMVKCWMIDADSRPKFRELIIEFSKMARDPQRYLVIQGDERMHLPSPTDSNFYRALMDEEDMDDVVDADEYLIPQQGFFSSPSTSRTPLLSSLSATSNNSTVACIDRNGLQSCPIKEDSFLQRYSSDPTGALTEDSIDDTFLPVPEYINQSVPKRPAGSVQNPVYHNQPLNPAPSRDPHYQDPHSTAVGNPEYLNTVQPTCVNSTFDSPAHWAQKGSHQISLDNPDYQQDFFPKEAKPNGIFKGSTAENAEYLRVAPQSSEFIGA

[14] = system: NCI-H1975; assay: Induction of apoptosis in human NCI-H1975 cells assessed as late apoptotic cells at 2 uM incubated for 48 hrs by AnnexinV/FITC and propidium iodide staining based flow cytometry analysis (reference value: 0.73%); assay type: functional
[15] = system: NCI-H1975; assay: Induction of cell cycle arrest in human NCI-H1975 cells assessed as accumulation of cells at G2/M phase at 0.125 uM incubated for 48 hrs by propidium iodide staining based flow cytometry analysis (reference value: 30.23%); assay type: functional
[16] = MRT (0 to infinity) in Sprague-Dawley rat at 25 mg/kg, iv by LC-MS/MS analysis; assay type: ADME, organism-based; conditions: in vivo
Procedure, shortened: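 Male Sprague-Dawley rats (200 ± 20 g), acclimatised 1 week at 25 ± 2 °C, 50-60% RH; six rats given 25 mg/kg by tail vein. Retro-orbital blood into heparin at 10, 20, 40 min and 1, 2, 3, 4, 6, 8, 12, 24 h. Plasma ethyl acetate-extracted and quantified by LC-MS/MS, transition m/z 485.3/452.3.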

[17] = system: NCI-H1975; assay: Induction of morphological changes in human NCI-H1975 cells assessed as nuclear fragmentation at 0.5 to 2 uM incubated for 48 hrs under natural light by DAPI staining based fluorescence microscopic analysis; assay type: functional, cell-based; conditions: dose 0.5-2 µM
Procedure, shortened: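 H1975 cells seeded at about 2 × 10⁵/well for 12 h, then treated. Cells fixed in 10% formaldehyde for 10 min, stained with DAPI for 10 min at room temperature and examined by fluorescence microscopy. Cell shape was also viewed under natural light.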

[18] = system: NCI-H1975; assay: Induction of cell cycle arrest in human NCI-H1975 cells assessed as accumulation of cells at S phase at 0.125 uM incubated for 48 hrs by propidium iodide staining based flow cytometry analysis (reference value: 11.72%); assay type: functional
[19] = system: NCI-H1975; assay: Induction of cell cycle arrest in human NCI-H1975 cells assessed as accumulation of cells at G0/G1 phase at 0.125 uM incubated for 48 hrs by propidium iodide staining based flow cytometry analysis (reference value: 58.05%); assay type: functional
[20] = system: NCI-H1975; assay: Induction of apoptosis in human NCI-H1975 cells assessed as early apoptotic cells at 0.5 uM incubated for 48 hrs by AnnexinV/FITC and propidium iodide staining based flow cytometry analysis (reference value: 1.39%); assay type: functional
[21] = system: NCI-H1975; assay: Induction of apoptosis in human NCI-H1975 cells assessed as late apoptotic cells at 0.125 uM incubated for 48 hrs by AnnexinV/FITC and propidium iodide staining based flow cytometry analysis (reference value: 0.73%); assay type: functional
[22] = Selectivity index, ratio of IC50 for human A-431 cells harboring wild type EGFR (unknown origin) to IC50 for human NCI-H1975 cells harboring EGFR L858R/T790M mutant
[23] = system: NCI-H1975; assay: Induction of apoptosis in human NCI-H1975 cells assessed as necrotic cells at 0.125 uM incubated for 48 hrs by AnnexinV/FITC and propidium iodide staining based flow cytometry analysis (reference value: 2.99%); assay type: functional
[24] = Cytotoxicity against human HBE cells assessed as reduction in cell viability incubated for 72 hrs by CCK8 assay; assay type: cell-based; procedure, shortened: as §1
[25] = system: NCI-H1975; assay: Induction of apoptosis in human NCI-H1975 cells assessed as early apoptotic cells at 0.125 uM incubated for 48 hrs by AnnexinV/FITC and propidium iodide staining based flow cytometry analysis (reference value: 1.39%); assay type: functional
[26] = system: NCI-H1975; assay: Induction of cell cycle arrest in human NCI-H1975 cells assessed as accumulation of cells at S phase at 2 uM incubated for 48 hrs by propidium iodide staining based flow cytometry analysis (reference value: 11.72%); assay type: functional
[27] = molecular target: Epidermal growth factor receptor (Homo sapiens, UniProt P00533); assay: Inhibition of wild type EGFR (unknown origin) measured after 60 mins by ADP-Glo kinase based luminescence assay
Sequence of Epidermal growth factor receptor (Homo sapiens, UniProt P00533) (P00533 whole entry): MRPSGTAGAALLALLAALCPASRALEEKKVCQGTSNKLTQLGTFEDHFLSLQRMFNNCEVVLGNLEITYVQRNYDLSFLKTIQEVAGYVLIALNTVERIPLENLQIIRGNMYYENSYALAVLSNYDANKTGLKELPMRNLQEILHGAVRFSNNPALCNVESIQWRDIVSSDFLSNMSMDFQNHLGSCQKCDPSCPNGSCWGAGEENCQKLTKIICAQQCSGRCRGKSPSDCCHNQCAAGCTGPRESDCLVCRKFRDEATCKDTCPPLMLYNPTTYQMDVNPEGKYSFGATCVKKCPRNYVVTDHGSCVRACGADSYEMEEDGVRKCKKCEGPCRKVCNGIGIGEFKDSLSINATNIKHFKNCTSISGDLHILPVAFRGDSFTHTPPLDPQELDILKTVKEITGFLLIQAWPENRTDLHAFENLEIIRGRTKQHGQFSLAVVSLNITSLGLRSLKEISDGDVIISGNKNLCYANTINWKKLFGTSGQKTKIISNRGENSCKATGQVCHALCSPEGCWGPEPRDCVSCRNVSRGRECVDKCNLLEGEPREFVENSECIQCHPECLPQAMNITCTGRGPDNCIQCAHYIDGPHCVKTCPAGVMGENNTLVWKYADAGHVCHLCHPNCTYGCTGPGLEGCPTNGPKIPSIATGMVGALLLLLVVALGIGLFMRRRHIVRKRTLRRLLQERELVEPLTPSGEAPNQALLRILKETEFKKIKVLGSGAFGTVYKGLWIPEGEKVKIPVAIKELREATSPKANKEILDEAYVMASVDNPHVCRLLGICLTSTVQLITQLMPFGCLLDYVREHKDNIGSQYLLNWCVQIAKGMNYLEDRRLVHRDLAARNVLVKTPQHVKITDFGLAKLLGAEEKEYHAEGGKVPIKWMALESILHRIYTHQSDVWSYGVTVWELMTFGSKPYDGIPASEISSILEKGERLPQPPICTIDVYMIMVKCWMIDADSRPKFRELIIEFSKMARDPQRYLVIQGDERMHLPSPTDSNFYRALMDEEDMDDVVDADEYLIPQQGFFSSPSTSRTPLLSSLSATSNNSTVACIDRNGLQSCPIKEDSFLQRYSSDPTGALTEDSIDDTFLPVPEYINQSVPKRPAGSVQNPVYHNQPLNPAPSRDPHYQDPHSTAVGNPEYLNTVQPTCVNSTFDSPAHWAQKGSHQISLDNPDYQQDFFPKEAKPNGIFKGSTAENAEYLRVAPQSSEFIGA

O=C(NO)c1ccccc1Nc1nc(Nc2ccc(OCCN3CCOCC3)cc2)ncc1Cl
viability at 0.5 µM [1]: 83.8%
Activity [2]: 90.55%
Activity [3]: 0.14%
Ratio IC50 [4]: 43.4
Activity [5]: 31.9%
IC50 [6]: 0.169 µM
Activity [7]: 19.16%
viability at 2 µM [8]: 8.63%
Activity [9]: 9.86%
Activity [10]: 57.28%
Activity [11]: 0.07%
viability at 0.125 µM [12]: 95.7%
IC50 [13]: 0.0011 µM
Activity [14]: 0.67%
Activity [15]: 64.66%
MRT inf [16]: 13.1 h
Activity [17]: Active
Activity [18]: 15.08%
Activity [19]: 20.25%
Activity [20]: 15.53%
Activity [21]: 0.31%
Ratio IC50 [22]: 10.9
Activity [23]: 0.01%
IC50 [24]: 23.6 µM
Activity [25]: 4%
Activity [26]: 10.83%
IC50 [27]: 0.0477 µM
